Our source for the Ki values is ChEMBL document CHEMBL2016452, “Flavones and structurally related 4-chromenones inhibit carbonic anhydrases by a different mechanism of action compared to coumarins” (Bioorg Med Chem Lett, 2012).

One experiment has as its target T1, Carbonic anhydrase 15 (Mus musculus, UniProt Q99N23).
T1 sequence (Q99N23 whole entry): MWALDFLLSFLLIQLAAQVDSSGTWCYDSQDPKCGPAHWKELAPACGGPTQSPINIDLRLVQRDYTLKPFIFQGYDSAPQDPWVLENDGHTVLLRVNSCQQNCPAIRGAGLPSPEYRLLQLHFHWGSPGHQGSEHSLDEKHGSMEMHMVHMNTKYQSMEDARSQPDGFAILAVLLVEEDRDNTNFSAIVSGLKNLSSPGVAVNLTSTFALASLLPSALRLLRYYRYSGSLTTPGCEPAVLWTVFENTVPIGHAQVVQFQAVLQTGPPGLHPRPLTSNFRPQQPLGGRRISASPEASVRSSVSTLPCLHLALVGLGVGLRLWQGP
In words: Inhibition of mouse carbonic anhydrase 15 preincubated for 15 mins by stopped flow CO2 hydration assay. In short, it runs like this:
(§1)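 Stopped-flow CO2 hydration, with phenol red 0.2 mM as indicator at 557 nm. Buffer 20 mM Hepes pH 7.5 with 20 mM NaClO4. Initial rates measured over 10–100 s, with uncatalyzed rate subtracted. Inhibitor stock 0.1 mM in water, diluted with assay buffer. Enzyme and inhibitor preincubated 15 min at room temperature. KI by non-linear least squares, mean of at least three determinations.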

A further experiment deals with Carbonic anhydrase 7 (Homo sapiens, UniProt P43166). Description: Inhibition of human carbonic anhydrase 7 preincubated for 15 mins by stopped flow CO2 hydration assay. In short, it runs like this:
as §1

Experiment [1] addresses T2, Carbonic anhydrase 12 (Homo sapiens, UniProt O43570). In words: Inhibition of transmembrane tumor-associated human carbonic anhydrase 12 preincubated for 15 mins by stopped flow CO2 hydration assay. In short, it runs like this:
as §1

Experiment [2] deals with T3, Carbonic anhydrase 9 (Homo sapiens, UniProt Q16790). In words: Inhibition of transmembrane tumor-associated human carbonic anhydrase 9 preincubated for 15 mins by stopped flow CO2 hydration assay. In short, it runs like this: as §1
For a further experiment, the target named is Carbonic anhydrase 4 (Homo sapiens, UniProt P22748). Description: Inhibition of human carbonic anhydrase 4 preincubated for 15 mins by stopped flow CO2 hydration assay.
Sequence of Carbonic anhydrase 4 (P22748 whole entry): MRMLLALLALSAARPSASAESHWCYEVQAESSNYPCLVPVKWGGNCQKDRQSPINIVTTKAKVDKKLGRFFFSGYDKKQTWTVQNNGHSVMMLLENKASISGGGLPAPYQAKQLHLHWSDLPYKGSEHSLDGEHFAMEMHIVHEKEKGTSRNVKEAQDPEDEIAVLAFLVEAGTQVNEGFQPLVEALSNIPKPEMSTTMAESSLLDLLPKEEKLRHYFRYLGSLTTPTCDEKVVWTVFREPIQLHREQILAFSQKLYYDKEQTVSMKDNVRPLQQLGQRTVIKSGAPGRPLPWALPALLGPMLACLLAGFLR
The target of the next experiment is Carbonic anhydrase 14 (Homo sapiens, UniProt Q9ULX7). Description: Inhibition of human carbonic anhydrase 14 preincubated for 15 mins by stopped flow CO2 hydration assay.
Sequence of Carbonic anhydrase 14 (Q9ULX7 whole entry): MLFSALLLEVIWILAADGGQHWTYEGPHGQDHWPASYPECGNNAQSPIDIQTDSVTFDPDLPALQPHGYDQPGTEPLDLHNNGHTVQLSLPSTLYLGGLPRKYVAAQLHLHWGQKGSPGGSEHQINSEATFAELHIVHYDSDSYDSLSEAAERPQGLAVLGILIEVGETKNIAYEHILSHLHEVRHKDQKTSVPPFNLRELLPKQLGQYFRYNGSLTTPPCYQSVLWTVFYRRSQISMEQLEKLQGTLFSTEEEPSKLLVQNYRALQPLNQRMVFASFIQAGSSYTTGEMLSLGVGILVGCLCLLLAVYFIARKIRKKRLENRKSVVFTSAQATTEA
A further experiment addresses Carbonic anhydrase 13 (Homo sapiens, UniProt Q8N1Q1). Description: Inhibition of human carbonic anhydrase 13 preincubated for 15 mins by stopped flow CO2 hydration assay.
The next experiment addresses Carbonic anhydrase 3 (Homo sapiens, UniProt P07451). In words: Inhibition of human carbonic anhydrase 3 preincubated for 15 mins by stopped flow CO2 hydration assay.
Experiment [3] addresses T4, Carbonic anhydrase 2 (Homo sapiens, UniProt P00918). Description: Inhibition of cytosolic human carbonic anhydrase 2 preincubated for 15 mins by stopped flow CO2 hydration assay.
Experiment [4] concerns the target Carbonic anhydrase 5A, mitochondrial (Homo sapiens, UniProt P35218). In words: Inhibition of human carbonic anhydrase 5a preincubated for 15 mins by stopped flow CO2 hydration assay.
The next experiment deals with Carbonic anhydrase 6 (Homo sapiens, UniProt P23280). In words: Inhibition of human carbonic anhydrase 6 preincubated for 15 mins by stopped flow CO2 hydration assay.
Sequence of Carbonic anhydrase 6 (P23280 whole entry): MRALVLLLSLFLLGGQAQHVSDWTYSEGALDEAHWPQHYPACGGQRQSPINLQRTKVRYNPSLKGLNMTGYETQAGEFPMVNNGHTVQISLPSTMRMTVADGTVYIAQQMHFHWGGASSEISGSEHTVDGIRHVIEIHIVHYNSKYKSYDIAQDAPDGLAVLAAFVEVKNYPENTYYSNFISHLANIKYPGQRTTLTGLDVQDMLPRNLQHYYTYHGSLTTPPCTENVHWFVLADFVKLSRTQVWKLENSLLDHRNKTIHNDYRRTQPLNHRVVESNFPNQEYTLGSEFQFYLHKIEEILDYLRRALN
Experiment [5] has as its target Carbonic anhydrase 5B, mitochondrial (Homo sapiens, UniProt Q9Y2D0). Description: Inhibition of human carbonic anhydrase 5b preincubated for 15 mins by stopped flow CO2 hydration assay.
Experiment [6] concerns the target T4, Carbonic anhydrase 2. Description: Inhibition of cytosolic human carbonic anhydrase 2 preincubated for 12 hrs by stopped flow CO2 hydration assay. The method, boiled down: (§2)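 Stopped-flow CO2 hydration, with phenol red 0.2 mM as indicator read at 557 nm. Buffer 20 mM Hepes pH 7.5 with 20 mM NaClO4 for ionic strength. Initial rates followed for 10–100 s, with uncatalyzed rates subtracted. Inhibitor stock 0.1 mM in water, diluted in assay buffer. Enzyme and inhibitor preincubated 12 h at 4 °C. KI by non-linear least squares, mean of at least three determinations.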

Experiment [7] deals with T2, Carbonic anhydrase 12. Description: Inhibition of transmembrane tumor-associated human carbonic anhydrase 12 preincubated for 12 hrs by stopped flow CO2 hydration assay. In short, it runs like this:
as §2

For experiment [8], the target named is T5, Carbonic anhydrase 1 (Homo sapiens, UniProt P00915). In words: Inhibition of cytosolic human carbonic anhydrase 1 preincubated for 15 mins by stopped flow CO2 hydration assay.
T5 sequence (P00915 whole entry): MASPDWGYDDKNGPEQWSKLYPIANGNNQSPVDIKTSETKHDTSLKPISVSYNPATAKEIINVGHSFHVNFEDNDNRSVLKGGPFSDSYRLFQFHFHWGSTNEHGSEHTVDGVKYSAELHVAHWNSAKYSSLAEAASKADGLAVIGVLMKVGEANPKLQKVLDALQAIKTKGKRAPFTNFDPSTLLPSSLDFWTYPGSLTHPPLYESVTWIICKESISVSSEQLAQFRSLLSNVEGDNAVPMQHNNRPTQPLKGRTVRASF
Experiment [9] concerns the target T3, Carbonic anhydrase 9. In words: Inhibition of transmembrane tumor-associated human carbonic anhydrase 9 preincubated for 12 hrs by stopped flow CO2 hydration assay. In short, it runs like this: as §2
The target in experiment [10] is T5, Carbonic anhydrase 1. In words: Inhibition of cytosolic human carbonic anhydrase 1 preincubated for 12 hrs by stopped flow CO2 hydration assay. The method, boiled down: as §2

pKi: −log10 of the molar value.

Sequence of Carbonic anhydrase 7 (P43166 whole entry): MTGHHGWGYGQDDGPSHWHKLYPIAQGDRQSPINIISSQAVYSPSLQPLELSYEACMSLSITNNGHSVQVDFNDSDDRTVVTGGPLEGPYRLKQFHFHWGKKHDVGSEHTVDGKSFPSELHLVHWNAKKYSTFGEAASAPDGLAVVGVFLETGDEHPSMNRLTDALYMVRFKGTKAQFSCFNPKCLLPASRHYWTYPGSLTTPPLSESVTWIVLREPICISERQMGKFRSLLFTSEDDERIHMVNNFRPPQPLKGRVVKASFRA
T2 sequence (O43570 whole entry): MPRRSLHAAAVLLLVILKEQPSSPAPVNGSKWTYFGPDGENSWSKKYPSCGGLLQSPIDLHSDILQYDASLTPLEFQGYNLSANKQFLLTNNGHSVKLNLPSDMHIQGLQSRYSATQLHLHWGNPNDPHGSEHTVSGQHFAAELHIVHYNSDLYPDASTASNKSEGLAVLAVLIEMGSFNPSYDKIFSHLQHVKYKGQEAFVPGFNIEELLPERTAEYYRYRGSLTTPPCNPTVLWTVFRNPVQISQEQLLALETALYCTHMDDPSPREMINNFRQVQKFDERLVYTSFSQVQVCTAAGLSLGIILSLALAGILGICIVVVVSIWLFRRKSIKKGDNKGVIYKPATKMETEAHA
Sequence of Carbonic anhydrase 5A, mitochondrial (P35218 whole entry): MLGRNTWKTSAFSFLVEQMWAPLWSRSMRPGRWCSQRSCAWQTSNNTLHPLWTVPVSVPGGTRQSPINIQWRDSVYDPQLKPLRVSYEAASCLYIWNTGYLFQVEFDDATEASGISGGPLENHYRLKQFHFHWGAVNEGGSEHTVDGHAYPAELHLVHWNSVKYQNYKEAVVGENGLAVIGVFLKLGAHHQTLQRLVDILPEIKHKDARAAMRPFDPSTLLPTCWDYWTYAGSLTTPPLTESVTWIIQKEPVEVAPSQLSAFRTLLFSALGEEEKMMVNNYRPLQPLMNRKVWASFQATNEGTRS
Sequence of Carbonic anhydrase 5B, mitochondrial (Q9Y2D0 whole entry): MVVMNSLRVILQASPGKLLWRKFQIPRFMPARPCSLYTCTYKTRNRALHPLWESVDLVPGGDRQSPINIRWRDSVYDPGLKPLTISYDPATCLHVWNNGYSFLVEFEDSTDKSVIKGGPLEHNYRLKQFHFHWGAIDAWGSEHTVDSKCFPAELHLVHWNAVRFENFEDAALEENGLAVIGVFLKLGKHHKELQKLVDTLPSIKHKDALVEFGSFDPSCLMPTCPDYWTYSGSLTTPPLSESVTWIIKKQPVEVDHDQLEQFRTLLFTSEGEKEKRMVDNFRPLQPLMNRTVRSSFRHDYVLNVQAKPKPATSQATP
Sequence of Carbonic anhydrase 3 (P07451 whole entry): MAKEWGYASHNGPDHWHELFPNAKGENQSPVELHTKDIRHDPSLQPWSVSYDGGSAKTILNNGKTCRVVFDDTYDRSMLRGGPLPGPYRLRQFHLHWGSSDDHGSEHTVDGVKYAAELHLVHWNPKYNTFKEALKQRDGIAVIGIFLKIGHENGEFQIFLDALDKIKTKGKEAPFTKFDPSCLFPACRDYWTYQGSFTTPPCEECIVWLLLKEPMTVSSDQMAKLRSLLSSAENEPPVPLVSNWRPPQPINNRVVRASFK
Sequence of Carbonic anhydrase 13 (Q8N1Q1 whole entry): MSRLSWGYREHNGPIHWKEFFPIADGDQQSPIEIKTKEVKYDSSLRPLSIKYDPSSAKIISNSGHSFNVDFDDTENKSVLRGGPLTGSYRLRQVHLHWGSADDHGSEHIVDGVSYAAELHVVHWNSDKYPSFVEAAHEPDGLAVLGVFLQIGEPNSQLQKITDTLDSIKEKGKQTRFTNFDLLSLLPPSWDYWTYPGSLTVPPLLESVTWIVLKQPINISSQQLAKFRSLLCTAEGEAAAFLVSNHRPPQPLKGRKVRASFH

As usually defined, the pKi is the negative decadic logarithm of the Ki, by convention in mol/L. A high value points to a small Ki. Take `Nc1oc2ccc(Cl)cc2c(=O)c1-c1ccc(Cl)cc1`: the pKi is 5.43 on Carbonic anhydrase 15, 5.10 at Carbonic anhydrase 7, 5.03 at Carbonic anhydrase 12 [1] and 5.47 on Carbonic anhydrase 9 [2].

With `COc1ccc(-c2c(N)oc3ccc(Cl)cc3c2=O)cc1`, the pKi on Carbonic anhydrase 15 was 5.78; at Carbonic anhydrase 7, 5.17; at Carbonic anhydrase 12 [1], 5.19; on Carbonic anhydrase 9 [2], 5.62.

For the molecule `Oc1ccc(C=Cc2cc(O)cc(O)c2)cc1` (mixture of isomers), the pKi on Carbonic anhydrase 4 was 5.40; at Carbonic anhydrase 14 it was 5.71; on Carbonic anhydrase 15, 5.59; at Carbonic anhydrase 13, 5.08; on Carbonic anhydrase 7 it was 5.05; on Carbonic anhydrase 12 [1] it was 5.09. The pKi was 5.17 at Carbonic anhydrase 3; 5.76 on Carbonic anhydrase 2 [3]; 5.54 in [4]; 5.02 at Carbonic anhydrase 9 [2]; 5.06 on Carbonic anhydrase 6; 5.49 in experiment [5].

Turning to `O=c1cc(-c2ccccc2)oc2cc(O)ccc12` [7-HYDROXYFLAVONE], the pKi is 5.63 at Carbonic anhydrase 2 [6]; 5.08 at Carbonic anhydrase 12 [1]; 5.07 on Carbonic anhydrase 12 [7]; 5.47 at Carbonic anhydrase 1 [8]; 5.31 on Carbonic anhydrase 9 [9]; 5.65 at Carbonic anhydrase 2 [3]. Also, the pKi on Carbonic anhydrase 1 [10] was 5.46; on Carbonic anhydrase 9 [2], 5.31.

With `O=c1cc(-c2ccccc2)oc2cc(O)cc(O)c12` [CHRYSIN], the pKi was 5.37 at Carbonic anhydrase 2 [6]; 5.05 at Carbonic anhydrase 12 [1]; 5.04 on Carbonic anhydrase 12 [7]; 5.26 at Carbonic anhydrase 1 [8]; 5.57 at Carbonic anhydrase 9 [9]; 5.36 at Carbonic anhydrase 2 [3]. Besides, the pKi at Carbonic anhydrase 1 [10] was 5.27; on Carbonic anhydrase 9 [2], 5.58.

Turning to `O=c1cc(-c2ccccc2)oc2ccccc12` [FLAVONE], the pKi on Carbonic anhydrase 2 [6] is 5.06; on Carbonic anhydrase 12 [1] it was 5.14; at Carbonic anhydrase 12 [7], 5.13; at Carbonic anhydrase 1 [8] it was 5.72; at Carbonic anhydrase 9 [9] it was 5.37; at Carbonic anhydrase 2 [3], 5.06. For the same molecule, the figures for the pKi at Carbonic anhydrase 1 [10] and on Carbonic anhydrase 9 [2] were 5.73 and 5.38, respectively.

As for `O=c1c(O)c(-c2ccccc2)oc2ccccc12` [FLAVONOL], the pKi at Carbonic anhydrase 2 [6] was 5.04; on Carbonic anhydrase 12 [1], 5.18; on Carbonic anhydrase 12 [7] it was 5.18; at Carbonic anhydrase 1 [8] it was 5.28; at Carbonic anhydrase 9 [9] it was 5.25; at Carbonic anhydrase 2 [3] it was 5.03. In addition, the pKi is 5.29 at Carbonic anhydrase 1 [10] and 5.26 on Carbonic anhydrase 9 [2].
